Laboratory results: ChEMBL document CHEMBL1135850, “P1 Phenethyl peptide boronic acid inhibitors of HCV NS3 protease” (Bioorg Med Chem Lett, 2002)
Peptide text beside a SMILES is read from it. * marks the point of attachment. X5 = Cc1ccc(CC[C@H](N*)B2O[C@@H]3C[C@@H]4C[C@@H](C4(C)C)[C@]3(C)O2)c(C)c1; X7 = Cc1ccc(C)c(CC[C@H](N*)B2O[C@@H]3C[C@@H]4C[C@@H](C4(C)C)[C@]3(C)O2)c1; X2 = Cc1ccccc1CC[C@H](N*)B1O[C@@H]2C[C@@H]3C[C@@H](C3(C)C)[C@]2(C)O1

Legend:
Neutrophil elastase = biological target: T1, Neutrophil elastase (Homo sapiens, UniProt P08246); test: Inhibitory concentration against Human leukocyte Elastase
T1 sequence (P08246 whole entry): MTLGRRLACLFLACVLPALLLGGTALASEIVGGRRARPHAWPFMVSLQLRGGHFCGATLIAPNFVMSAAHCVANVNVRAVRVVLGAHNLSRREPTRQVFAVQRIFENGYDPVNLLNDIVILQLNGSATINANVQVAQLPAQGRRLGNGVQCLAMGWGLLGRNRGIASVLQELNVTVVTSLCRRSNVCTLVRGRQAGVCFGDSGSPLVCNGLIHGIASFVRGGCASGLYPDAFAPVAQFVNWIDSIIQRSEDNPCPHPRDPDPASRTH
Procedure, shortened: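 Human neutrophil elastase (stock 1 mg/mL in PBS with 10% glycerol) with MeO-Suc-Ala-Ala-Pro-Val-p-nitroanilide substrate in PBS at room temperature, DMSO ≤2%. Inhibitors were tested as pinanediol esters. Substrate hydrolysis was followed at 405 nm to derive kinetic parameters.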

NS3 = NS3 (Hepatitis C virus, UniProt A3EZJ3); test: Inhibitory concentration against Hepatitis C virus NS3 protease; set-up: species or system Hepacivirus hominis
Procedure, shortened: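 Continuous fluorescence assay with 4 nM NS3 protease plus NS4A cofactor peptide, in 50 mM Tris pH 7.0, 5 mM DTT, 50% glycerol, 2% CHAPS. Serially diluted inhibitors, given as boronic acid pinanediol esters, were preincubated with enzyme for 15 min. The reaction was started with the FRET ester substrate Ac-DED(EDANS)EEAbuψ[COO]ASK(DABCYL)-NH2 at ambient temperature and read at excitation 360 nm, emission 530 nm.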

SMILES	IC50 (Neutrophil elastase)	IC50 (NS3)
CC[C@H](NC(=O)[C@H]1CCCN1C(=O)[C@@H](NC(=O)[C@@H](NC(=O)[C@H](CCC(=O)O)NC(=O)[C@@H](N)CC(=O)O)C(C)C)C(C)C)B1O[C@@H]2C[C@@H]3C[C@@H](C3(C)C)[C@]2(C)O1	20 nM	–
Cc1ccc(CC[C@H](NC(=O)[C@H]2CCCN2C(=O)[C@@H](NC(=O)[C@@H](NC(=O)[C@H](CCC(=O)O)NC(=O)[C@@H](N)CC(=O)O)C(C)C)C(C)C)B2O[C@@H]3C[C@@H]4C[C@@H](C4(C)C)[C@]3(C)O2)cc1	5000 nM	–
CC(C)[C@H](NC(=O)[C@H](CCC(=O)O)NC(=O)[C@@H](N)CC(=O)O)C(=O)N[C@H](C(=O)N1CCC[C@@H]1C(=O)N[C@@H](CCc1ccc(C(C)(C)C)cc1)B1O[C@@H]2C[C@@H]3C[C@@H](C3(C)C)[C@]2(C)O1)C(C)C	340 nM	–
CC(C)[C@H](NC(=O)[C@H](CCC(=O)O)NC(=O)[C@@H](N)CC(=O)O)C(=O)N[C@H](C(=O)N1CCC[C@@H]1C(=O)N[C@@H](CCc1ccc(C2CCCCC2)cc1)B1O[C@@H]2C[C@@H]3C[C@@H](C3(C)C)[C@]2(C)O1)C(C)C	400 nM	–
CC(C)[C@H](NC(=O)[C@H](CCC(=O)O)NC(=O)[C@@H](N)CC(=O)O)C(=O)N[C@H](C(=O)N1CCC[C@@H]1C(=O)N[C@@H](CCc1ccc(O)cc1)B1O[C@@H]2C[C@@H]3C[C@@H](C3(C)C)[C@]2(C)O1)C(C)C	900 nM	–
CC(C)[C@H](NC(=O)[C@H](CCC(=O)O)NC(=O)[C@@H](N)CC(=O)O)C(=O)N[C@H](C(=O)N1CCC[C@@H]1C(=O)N[C@@H](CCc1ccc(-c2ccccc2)cc1)B1O[C@@H]2C[C@@H]3C[C@@H](C3(C)C)[C@]2(C)O1)C(C)C	900 nM	–
CC(C)[C@H](NC(=O)[C@H](CCC(=O)O)NC(=O)[C@@H](N)CC(=O)O)C(=O)N[C@H](C(=O)N1CCC[C@@H]1C(=O)N[C@@H](CCCCc1ccccc1)B1O[C@@H]2C[C@@H]3C[C@@H](C3(C)C)[C@]2(C)O1)C(C)C	400 nM	–
Cc1ccccc1CC[C@H](NC(=O)[C@@H]1CCCN1C(=O)[C@@H](NC(=O)[C@@H](NC(=O)[C@H](CCC(=O)O)NC(=O)[C@@H](N)CC(=O)O)C(C)C)C(C)C)B1O[C@@H]2C[C@@H]3C[C@@H](C3(C)C)[C@]2(C)O1 (H-DEVVP-X2)	–	820 nM

Second part, the compound after the results:

IC50 (Neutrophil elastase)	IC50 (NS3)	SMILES
1600 nM	–	CC(C)[C@H](NC(=O)[C@H](CCC(=O)O)NC(=O)[C@@H](N)CC(=O)O)C(=O)N[C@H](C(=O)N1CCC[C@@H]1C(=O)N[C@@H](CCc1ccc(Br)cc1)B1O[C@@H]2C[C@@H]3C[C@@H](C3(C)C)[C@]2(C)O1)C(C)C
–	1000 nM	Cc1ccc(C)c(CC[C@H](NC(=O)[C@@H]2CCCN2C(=O)[C@@H](NC(=O)[C@@H](NC(=O)[C@H](CCC(=O)O)NC(=O)[C@@H](N)CC(=O)O)C(C)C)C(C)C)B2O[C@@H]3C[C@@H]4C[C@@H](C4(C)C)[C@]3(C)O2)c1 (H-DEVVP-X7)
–	530 nM	Cc1ccc(CC[C@H](NC(=O)[C@@H]2CCCN2C(=O)[C@@H](NC(=O)[C@@H](NC(=O)[C@H](CCC(=O)O)NC(=O)[C@@H](N)CC(=O)O)C(C)C)C(C)C)B2O[C@@H]3C[C@@H]4C[C@@H](C4(C)C)[C@]3(C)O2)c(C)c1 (H-DEVVP-X5)
450 nM	–	CC(C)c1ccc(CC[C@H](NC(=O)[C@H]2CCCN2C(=O)[C@@H](NC(=O)[C@@H](NC(=O)[C@H](CCC(=O)O)NC(=O)[C@@H](N)CC(=O)O)C(C)C)C(C)C)B2O[C@@H]3C[C@@H]4C[C@@H](C4(C)C)[C@]3(C)O2)cc1
220 nM	–	CC(C)[C@H](NC(=O)[C@H](CCC(=O)O)NC(=O)[C@@H](N)CC(=O)O)C(=O)N[C@H](C(=O)N1CCC[C@@H]1C(=O)N[C@@H](CCc1ccc(Oc2ccccc2)cc1)B1O[C@@H]2C[C@@H]3C[C@@H](C3(C)C)[C@]2(C)O1)C(C)C
7300 nM	–	CC(C)CCC[C@H](NC(=O)[C@H]1CCCN1C(=O)[C@@H](NC(=O)[C@@H](NC(=O)[C@H](CCC(=O)O)NC(=O)[C@@H](N)CC(=O)O)C(C)C)C(C)C)B1O[C@@H]2C[C@@H]3C[C@@H](C3(C)C)[C@]2(C)O1
560 nM	–	COc1ccc(CC[C@H](NC(=O)[C@H]2CCCN2C(=O)[C@@H](NC(=O)[C@@H](NC(=O)[C@H](CCC(=O)O)NC(=O)[C@@H](N)CC(=O)O)C(C)C)C(C)C)B2O[C@@H]3C[C@@H]4C[C@@H](C4(C)C)[C@]3(C)O2)cc1
